CHOP UPR activ = apoptotic UPR (CHOP) activation. CHO-CHOP luciferase reporter, luminescence; percent of tunicamycin response over DMSO baseline. activation, % at 10 µM. hit rate 0.34% among 330,000. AID 449763;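 active means at 10 µM dose, activation of 40% or more, normalized to positive control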;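 further: 100% = tunicamycin at 10 µg/mL and 0% = DMSO alone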
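assay system = CHO CHOP reporter cells | amount = 500 CHO-CHOP cells per well | buffer or medium = F12 with 10% FBS | incubation = 16-18 h cell attachment, then 6 h compound exposure, 37 °C | detection = luminescence read with Steady-Glo | read-out = percent activation relative to tunicamycin control | controls = tunicamycin high control, DMSO low control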
CHOP inhibitor = inhibitors of CHOP induction in ER stress response. CHO-K1 CHOP-promoter luciferase, tunicamycin-induced, 15-18 h. hit rate 3.8% among 220,000. inhibition, % at 10 µM. AID 2732;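 active means compounds that reduced the stress-induced luciferase reporter signal by more than about 70% of percent inhibition, limit read from the data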;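 further: 0% = tunicamycin plus vehicle and 100% = wells without tunicamycin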
NR3A LBD binder = modulates the human NR3A ligand-binding domain. NR3A LBD differential scanning fluorimetry, Tm shift; 0% = protein alone, 100% = glycine-bound protein. Tm shift relative to glycine control, % at 25 µM. hit rate 2.5% among 340,000;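 active means melting temperature shift of at least 10% of the positive control shift, at one fixed dose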
aDG glyco up = alpha-DG glycosylation activation | Pro5-aDG cells, alpha-DG glycosylation AlphaScreen (IIH6); 0% Pro5, 100% B10-LARGE cell signal | activation, % at 10 µM | hit rate 0.22% among 360,000 | AID 624168;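 active means activation of at least 8% versus controls, or a plate z-score of at least 8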;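 further: Pro5 are CHO cells carrying HIG-tagged alpha-DG that lacks glycosylation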
MPTP inh = inhibitors of mitochondrial permeability transition pore; hit rate 1.4% among 360,000; inhibition, % at 10 µM; isolated mouse mitochondria, Ca2+ swelling absorbance, 30 min;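 active means inhibition of 50% or more, scaled per plate between neutral and stimulator controls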;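 further: 0% = DMSO wells given calcium and 100% = 1 mM EGTA wells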
UPR XBP1 act = adaptive UPR (XBP1) activation. activation, % at 20 µM. hit rate 0.33% among 330,000. CHO-XBP1 luciferase reporter, IRE1-XBP1 UPR activation, luminescence; percent of tunicamycin response, DMSO as zero;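 active means versus positive control, 20 µM dose yields 30% or more activation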;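 further: 100% = tunicamycin at 10 µg/mL and 0% = DMSO only wells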
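Signal: luciferase luminescence; Assay system: CHO-XBP1 luciferase reporter cells; Amount: one thousand reporter cells per well; Dosing: 20 µM single concentration, DMSO 1%; Benchmarks: high control tunicamycin 10 µg/mL final, low control DMSO vehicle only; Schedule: 6 h compound exposure at 37 °C, 5% CO2; Evaluation: percent activation relative to tunicamycin reference.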
Starred values were filed as active, the others as inactive; / = no result given. Most compounds without a hit are left out; they make up all but 5.6% or so of the library.

SMILES	CHOP UPR activ	CHOP inhibitor	NR3A LBD binder	aDG glyco up	MPTP inh	UPR XBP1 act
N#CC(=C(O)CN1CCN(c2ccccc2F)CC1)c1nc(-c2ccc(Cl)cc2)cs1	/	/	90*	0	34	/
COc1ccc(OC)c(C2NC(=O)c3sc(=S)n(-c4ccccc4)c3N2)c1 (stereo not given)	-1	90*	2	0	2	20
CCC(=O)Nc1ccc(N2CCN(S(C)(=O)=O)CC2)cc1	0	4	-7	0	5	-1
N#CC1(NC(=O)COC(=O)c2ccccc2SCC(=O)N2CCCC2)CCCCC1	2	/	13*	0	0	-2
Cc1cc(C(=O)Nc2cccc3c2O[C@@H](CN(C)S(C)(=O)=O)[C@H](C)CN([C@@H](C)CO)C3=O)n(C)n1	1	/	3	0	0	3
CCOC(=O)c1ccc(NC(=O)c2ccc[n+]([O-])c2)cc1	0	/	-1	0	0	1
CCC(c1nnnn1CCc1ccccc1)N(Cc1ccco1)Cc1cc2c(C)ccc(C)c2[nH]c1=O (stereo not given)	0	90*	5	0	1	-3
O=c1oc2cc(OCCO)ccc2c2c1CCCC2	2	/	0	0	0	2
Cc1cc(C(=O)N2CCC2(C)C(=O)O)nn1C(C)(C)C (stereo not given)	/	/	/	0	0	/
CC(=O)Nc1ccc(NC(=O)C(C)Oc2ccc(Cl)cc2Cl)cc1 (stereo not given)	0	2	-2	0	1	-1
COc1ccc2[nH]c(C)c(C(=O)CN3CCN(C/C=C/c4ccccc4)CC3)c2c1	1	-6	-2	1	0	-2
O=C(C1CCCO1)N1CCN(c2ccccn2)CC1 (stereo not given)	3	-6	0	0	-5	-1
CC(C(=O)NC1CCCCC1)N1CCN(S(=O)(=O)c2cccs2)CC1 (stereo not given)	-2	/	0	0	2	-1
CN(/N=C/c1ccc2c(c1)OCO2)c1ccccc1	1	-9	11*	0	1	3
Cc1ccsc1/C=N/Nc1ccc(C(=O)O)cc1	-9	/	1	0	1	-10
COc1cc(C)cc(C(=O)C=Cc2ccccc2)c1O	/	/	17*	0	-2	/
Cc1ccc(CN2CCN(Cc3ccc(-n4cccn4)cc3)CC2CCO)cc1 (stereo not given)	-1	-4	-3	0	0	-4
CN(/N=C/c1ccc(-c2ccc([N+](=O)[O-])cc2)o1)c1ccccc1	0	/	13*	0	8	-1
Cn1c(N)c(C(=O)CSc2nn(-c3ccc(F)cc3)c(=S)s2)c(=O)n(C)c1=O	1	/	31*	0	0	-2
CC(C)(C)c1ccc(C(=O)N/N=C/c2ccccn2)cc1	12	/	0	0	0	9
COc1cc(Br)cc(/C=C/c2ccc3cccc(O)c3n2)c1O	1	/	34*	0	8	12
Cc1cc(Cl)c2oc(C(=O)N3CCN(C(=O)c4ccco4)CC3)c(C)c2c1	6	/	-4	0	-1	6
CC(=O)Nc1ccc2nc(SCC(=O)O)sc2c1	2	-14	5	0	0	0
CCN(CC)C(=O)[C@H]1C[C@H](CC(=O)NCCCOC)C(=O)N2CCc3c([nH]c4cc(CCC(=O)N(C)C)ccc34)[C@]12C	3	/	-2	0	0	0
S=C(Cc1ccccc1)Nc1ccccc1	/	/	-3	0	-1	/
SMILES	CHOP UPR activ	CHOP inhibitor	NR3A LBD binder	aDG glyco up	MPTP inh	UPR XBP1 act
O=C(CSc1nc2ccccc2o1)NCc1ccc2c(c1)OCO2	2	79*	-1	0	1	-2
COc1cc(-c2nc3ccc(C)cn3c2Nc2ccc3c(c2)OCCO3)ccc1O	-1	-18	23*	0	-22	1
Cc1ccc(C(=O)Nc2nc(C)c(C(=O)Nc3ccc4c(c3)CCC4)s2)cc1	3	-34	19*	0	1	5
COCC(C)NC(=O)c1cc2cccc([N+](=O)[O-])c2[nH]1 (stereo not given)	1	12	0	0	1	-2
S=c1[nH]nc(C2CCCCC2)n1/N=C/c1ccccc1Br	-2	/	-22	0	1	-4
Cc1ccc(-c2ccc([C@H]3[C@H]4C=CC[C@@H](C)[C@@H]4C(=O)N3Cc3ccccc3)c(F)c2)cc1	1	7	13*	0	0	-2
CC1Cc2cc(S(=O)(=O)N3CCN(c4cccc(Cl)c4)CC3)ccc2N1C(=O)C1CC1 (stereo not given)	6	/	10*	0	-1	-5
Nc1ccccc1-c1nc2ccccc2[nH]c1=O	2	/	-2	0	-1	-4
O=C(N=Nc1c(O)[nH]c2ccccc12)c1cc(-c2ccc(F)cc2)n[nH]1	0	28	19*	0	1	-2
Oc1ccc(Br)cc1/C=N/NC(=S)NCCc1ccccc1	1	/	23*	0	6	0
C[C@H](CO)N1C[C@H](C)[C@@H](CN(C)C(=O)Nc2ccc(C(F)(F)F)cc2)Oc2c(NC(=O)Nc3ccccc3)cccc2C1=O	1	/	15*	0	-1	-1
O=C(O)c1cccc(Nc2nc(-c3ccccc3)nc3ccccc23)c1	-3	/	-10	0	1	6
Cc1ccc(NC(=O)c2nc[nH]c2C(=O)N2CCN(C(=O)OC(C)(C)C)CC2)cc1	0	/	12*	0	0	-1
Cc1ccc(-c2cn3cccc(C)c3n2)cc1	/	52	23*	0	0	/
O=[N+]([O-])c1ccc(Nc2ccc(F)cc2)nc1	/	43	7	0	18	/
NS(=O)(=O)c1ccc(NC(=O)/C=C/c2cccc(Cl)c2)cc1	2	-8	28*	0	0	1
N#CC(C(=O)Nc1ccc(Cl)c(Cl)c1)=C1Nc2ccccc2N1	1	73*	4	0	6	14
Cc1ccc(NS(=O)(=O)c2ccc(NC(=O)CSc3ccc(Cl)cc3)cc2)c(C)c1	0	70*	23*	0	8	-1
COCc1cc(CN2CCCC2)c(O)c2ncccc12	-1	/	0	0	-4	2
Cc1ccc(SCc2nc3ccccc3n2CC(=O)Nc2c(C)cccc2C)cc1	-1	90*	-1	0	9	-2
CCc1ccc(-c2nc(CSCC(=O)N3CCN(c4ncccn4)CC3)c(C)o2)cc1	0	90*	-4	1	2	-4
CCCOc1ccc(/C=N/Nc2cccc([N+](=O)[O-])c2)c(O)c1	5	74*	33*	0	26	4
CCCCOC(=O)Nc1ccc(S(=O)(=O)Nc2ccc([N+](=O)[O-])cc2)cc1	3	-2	17*	0	4	0
